Key:
[1] = folding enthalpy; higher = less favourable; fluorescence melt of hairpins on a sequencing array, two-state fit; details: sodium 0.088 M
Summary of the method: (§1)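 Cy3 fluorescence of library hairpins on a sequenced MiSeq flow cell, with annealed Cy3 and quencher oligos, was imaged in 50 mM Na-HEPES pH 8.0, 25 mM NaCl in 2.5 °C steps up to 60 °C. Signals were normalised to pre-quench Cy3 and to control variants. Melting temperature and folding enthalpy came from bootstrapped two-state fits, inverse-variance combined over four replicates. Fitted temperatures were raised by 9.35 °C to match UV melts.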

[2] = melting temperature; fluorescence melt of hairpins on a sequencing array, two-state fit, raised by 9.35 °C to match UV melts; details: sodium 0.088 M
Summary of the method: as §1

Row | Sequence | folding enthalpy [1] | Tm [2]
1 | GTCTCCGGAAACGGAGGC (.(((((....))))).) | -25.2 kcal/mol | 61.7 °C
2 | GTCTCGCGAAAGCGTGAC (((.(((....))).))) | -28.6 kcal/mol | 60.7 °C
3 | GTCTCTACGAAAGTAGAC (((..(((....)))))) | -11.2 kcal/mol | 33.2 °C
4 | GTCTCTGAAAAGAGAC ((((((....)))))) | -33.4 kcal/mol | 58.1 °C
5 | GTCTCTGCGAAAGCAGAC (((..(((....)))))) | -8.28 kcal/mol | 34.3 °C
6 | GTCTGACGAAAGTCCGAC (((.(((....))).))) | -28.5 kcal/mol | 49 °C
7 | GTCTGACGAAAGTCGAC (((.(((....)))))) | -16.9 kcal/mol | 49 °C
8 | GTCTGACGAAAGTCGGAC (((.(((....))).))) | -35.8 kcal/mol | 62.4 °C
9 | GTCTGAGGAAACCCAGAC (((((.(....).))))) | -31.8 kcal/mol | 45.9 °C
10 | GTCTGAGGAAACTTGGAC (((..((....))..))) | -15.9 kcal/mol | 31.7 °C
11 | GTCTGCCCGAAAGGGGAC (((..(((....)))))) | -10.9 kcal/mol | 34.8 °C
12 | GTCTGCGAAAGCACCGAC ((((((....)))..))) | -12.7 kcal/mol | 32.3 °C
13 | GTCTGCGAAAGCACTGAC ((((((....)))..))) | -15.1 kcal/mol | 36.3 °C
14 | GTCTGCGAAAGCAGTGAC ((((((....)))..))) | -9.57 kcal/mol | 40.5 °C
15 | GTCTGGCGAAAGCCTGAC (((.(((....))).))) | -26.8 kcal/mol | 62 °C
16 | GTCTGGTCGAAAGACGAC (((..(((....)))))) | -17.2 kcal/mol | 41.5 °C
17 | GTCTGTGAAAACAGAC ((((((....)))))) | -36.1 kcal/mol | 57.8 °C
18 | GTCTGTGGAAACACAGAC (((((((....))))))) | -50.5 kcal/mol | 65.1 °C
19 | GTCTTACGAAAGTACGAC (((.(((....))).))) | -34.5 kcal/mol | 43.8 °C
20 | GTCTTACGAAAGTAGGAC (((.(((....))).))) | -28.2 kcal/mol | 48.9 °C
21 | GTCTTACGAAAGTATGAC (((.(((....))).))) | -30.9 kcal/mol | 48.3 °C
22 | GTCTTATCGAAAGATGAC (((..(((....)))))) | -20.1 kcal/mol | 28.5 °C
23 | GTCTTCGAAAGAAGAGAC ((((((....)))..))) | -16.7 kcal/mol | 36.5 °C

Row | Sequence | folding enthalpy [1] | Tm [2]
24 | GTCTTCGAAAGAAGCGAC ((((((....)))..))) | -20 kcal/mol | 44.7 °C
25 | GTCTTCGAAAGAAGGAC ((((((....))).))) | -16.4 kcal/mol | 41.6 °C
26 | GTCTTCGCGAAAGCGGAC (((..(((....)))))) | -10.6 kcal/mol | 30.4 °C
27 | GTCTTCTCGAAAGAGGAC (((..(((....)))))) | -17.2 kcal/mol | 33.5 °C
28 | GTCTTGGAAACAAGAC ((((((....)))))) | -35.3 kcal/mol | 54.9 °C
29 | GTCTTGGCGAAAGCCGAC (((..(((....)))))) | -9.96 kcal/mol | 37.5 °C
30 | GTCTTGGGAAACTGAGAC ((((..(....)..)))) | -23.8 kcal/mol | 35.1 °C
31 | GTCTTTGGAAACGAAGAC (((((.(....).))))) | -30.6 kcal/mol | 45 °C
32 | GTGAAACGAAAGTTACAC (((.(((....))).))) | -29.7 kcal/mol | 46.2 °C
33 | GTGAAACGAAAGTTGCAC (((.(((....))).))) | -31.2 kcal/mol | 51.6 °C
34 | GTGAAAGGAAACTTTCAC (((((((....))))))) | -50.6 kcal/mol | 54.1 °C
35 | GTGAACGAAAGTTAGCAC ((((((....)))..))) | -12.5 kcal/mol | 29.1 °C
36 | GTGAACGGAAACGTTTGC (..((((....))))..) | -22.6 kcal/mol | 38.9 °C
37 | GTGAAGAAATTCAC (((((....))))) | -18.8 kcal/mol | 38.3 °C
38 | GTGAAGACGAAAGTCCAC (((..(((....)))))) | -18.4 kcal/mol | 41.6 °C
39 | GTGAAGCGAAAGCTACAC (((.(((....))).))) | -30.1 kcal/mol | 55.7 °C
40 | GTGAAGCGAAAGCTGCAC (((.(((....))).))) | -35 kcal/mol | 61 °C
41 | GTGAAGGGAAACCCTCAC ((((.((....)).)))) | -26.9 kcal/mol | 43.3 °C
42 | GTGAAGGGAAACTTTCAC (((((.(....).))))) | -24.8 kcal/mol | 40.2 °C
43 | GTGAATCGAAAGATCCAC (((.(((....))).))) | -27.7 kcal/mol | 43.4 °C
44 | GTGACAACGAAAGTTCAC (((..(((....)))))) | -11.1 kcal/mol | 34.8 °C
45 | GTGACACCGAAAGGTCAC (((..(((....)))))) | -25 kcal/mol | 47.8 °C
46 | GTGACACGAAAGTGCAC (((.(((....)))))) | -17.3 kcal/mol | 53.2 °C

Row | Sequence | folding enthalpy [1] | Tm [2]
47 | GTGACATCGAAAGATCAC (((..(((....)))))) | -16.2 kcal/mol | 33 °C
48 | GTGACCACGAAAGTGCAC (((..(((....)))))) | -12 kcal/mol | 32 °C
49 | GTGACCCGAAAGGGACAC (((.(((....))).))) | -40.2 kcal/mol | 61.8 °C
50 | GTGACCGAAAGGTACCAC ((((((....)))..))) | -11.6 kcal/mol | 35.1 °C
51 | GTGACCGAAAGGTCGCAC ((((((....)))..))) | -11.1 kcal/mol | 58.6 °C
52 | GTGACCGAAAGGTTACAC ((((((....)))..))) | -16.6 kcal/mol | 49.8 °C
53 | GTGACCGAAAGGTTCCAC ((((((....)))..))) | -9.64 kcal/mol | 33.2 °C
54 | GTGACCTCGAAAGAGCAC (((..(((....)))))) | -14.8 kcal/mol | 30.9 °C
55 | GTGACGCGAAAGCGCCAC (((.(((....))).))) | -33.9 kcal/mol | 68 °C
56 | GTGACGGGAAACCGTCGC (.(((((....))))).) | -24.8 kcal/mol | 62.6 °C
57 | GTGACGGGAAACCGTTAC ((.((((....)))).)) | -22.2 kcal/mol | 51.9 °C
58 | GTGACTGGAAACAATCAC ((((.((....)).)))) | -20.1 kcal/mol | 36 °C
59 | GTGAGACGAAAGTCCCAC (((.(((....))).))) | -27.3 kcal/mol | 50.4 °C
60 | GTGAGACGAAAGTCGCAC (((.(((....))).))) | -31.9 kcal/mol | 64.5 °C
61 | GTGAGAGAAATCTCAC ((((((....)))))) | -32.4 kcal/mol | 51.7 °C
62 | GTGAGAGGAAACCCTCAC (((((.(....).))))) | -26.2 kcal/mol | 43.5 °C
63 | GTGAGAGGAAACTCCCAC (((.(((....))).))) | -24.7 kcal/mol | 36.6 °C
64 | GTGAGAGGAAACTCTCGC (.(((((....))))).) | -27.2 kcal/mol | 51.2 °C
65 | GTGAGCCGAAAGGCACAC (((.(((....))).))) | -28.9 kcal/mol | 59.8 °C
66 | GTGAGCGAAAGCTACCAC ((((((....)))..))) | -10.5 kcal/mol | 35.9 °C
67 | GTGAGCGAAAGCTCCAC ((((((....))).))) | -11.3 kcal/mol | 48.3 °C
68 | GTGAGCGAAAGCTCGCAC ((((((....)))..))) | -11.7 kcal/mol | 55.1 °C

Reference: the array DNA melting data of Ke et al. (doi:10.1101/2024.01.08.574731)
